Laboratory results reported in ChEMBL document CHEMBL1123018, “7 alpha-substituted derivatives of androstenedione as inhibitors of estrogen biosynthesis” (J Med Chem, 1985).

Legend:
Aromatase [1] = molecular target: T1, Aromatase (Homo sapiens, UniProt P11511); assay: Inhibition of Cytochrome P450 19A1 at 1.25 uM
T1 sequence (P11511 whole entry): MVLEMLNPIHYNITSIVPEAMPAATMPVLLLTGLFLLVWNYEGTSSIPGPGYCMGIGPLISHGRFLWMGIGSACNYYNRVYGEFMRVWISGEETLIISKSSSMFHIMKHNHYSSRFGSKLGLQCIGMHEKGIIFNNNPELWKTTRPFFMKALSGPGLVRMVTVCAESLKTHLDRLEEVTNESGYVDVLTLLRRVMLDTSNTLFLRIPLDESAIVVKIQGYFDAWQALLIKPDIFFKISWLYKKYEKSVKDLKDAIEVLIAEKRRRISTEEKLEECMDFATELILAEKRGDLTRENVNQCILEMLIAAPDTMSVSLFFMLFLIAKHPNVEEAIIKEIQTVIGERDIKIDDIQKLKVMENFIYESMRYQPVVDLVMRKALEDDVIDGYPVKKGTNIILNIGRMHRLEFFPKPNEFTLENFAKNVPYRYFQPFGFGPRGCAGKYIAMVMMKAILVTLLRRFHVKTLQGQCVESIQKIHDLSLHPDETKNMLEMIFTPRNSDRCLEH
Procedure, shortened: (§1)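 Aromatase source was lyophilized human placental microsomes, measured by tritiated water release. The substrate was 0.25 μM [1-³H]androstenedione (83% of the tritium in the β position), about 5 times the Km for this enzyme preparation. Inhibitor was tested at 0.25 μM or 1.25 μM with buffer and cofactors for 15 min. Ethyl acetate stopped the reaction.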

Aromatase [2] = molecular target: T1, Aromatase; assay: Inhibition of Cytochrome P450 19A1 at 0.25 uM; procedure, shortened: as §1

Structure (SMILES) | inhibition at 1.25 µM (Aromatase [1]) | inhibition at 0.25 µM (Aromatase [2])
C[C@]12CCC(=O)C=C1C[C@@H](SCc1ccccc1)[C@@H]1[C@@H]2CC[C@]2(C)C(=O)CC[C@@H]12 | 69.8% | 33.5%
C[C@]12CCC(=O)C=C1C[C@@H](Sc1ccc(Cl)cc1)[C@@H]1[C@@H]2CC[C@]2(C)C(=O)CC[C@@H]12 | 83.4% | 56.5%
C[C@]12CCC(=O)C=C1C[C@@H](Sc1ccccc1)[C@@H]1[C@@H]2CC[C@]2(C)C(=O)CC[C@@H]12 | 66.8% | 62.7%
C[C@]12CCC(=O)C=C1C[C@@H](Sc1ccc(N)cc1)[C@@H]1[C@@H]2CC[C@]2(C)C(=O)CC[C@@H]12 | 85% | 51.6%
C[C@]12CCC(=O)C=C1C[C@@H](Sc1ccc(F)cc1)[C@@H]1[C@@H]2CC[C@]2(C)C(=O)CC[C@@H]12 | 74.1% | 55.3%
CC(=O)c1ccc(S[C@@H]2CC3=CC(=O)CC[C@]3(C)[C@H]3CC[C@]4(C)C(=O)CC[C@H]4[C@H]23)cc1 | 84.4% | 55.7%
C[C@]12CCC(=O)C=C1C[C@@H](Sc1ccc(Br)cc1)[C@@H]1[C@@H]2CC[C@]2(C)C(=O)CC[C@@H]12 | 80.8% | 47.3%
C[C@]12CCC(=O)C=C1C[C@@H](SC1CCCCC1)[C@@H]1[C@@H]2CC[C@]2(C)C(=O)CC[C@@H]12 | 32.2% | 18.5%
CCN(CC)c1ccc(S[C@@H]2CC3=CC(=O)CC[C@]3(C)[C@H]3CC[C@]4(C)C(=O)CC[C@H]4[C@H]23)cc1 | 53.2% | 11.7%
Cc1ccc(S[C@@H]2CC3=CC(=O)CC[C@]3(C)[C@H]3CC[C@]4(C)C(=O)CC[C@H]4[C@H]23)cc1 | 24.9% | 7.83%
C[C@]12CCC(=O)C=C1C[C@@H](Sc1ccc(I)cc1)[C@@H]1[C@@H]2CC[C@]2(C)C(=O)CC[C@@H]12 | 83.7% | 45%
C[C@]12CCC(=O)C=C1C[C@@H](Sc1cccc(N)c1)[C@@H]1[C@@H]2CC[C@]2(C)C(=O)CC[C@@H]12 | 73.3% | 39.9%
COc1ccc(S[C@@H]2CC3=CC(=O)CC[C@]3(C)[C@H]3CC[C@]4(C)C(=O)CC[C@H]4[C@H]23)cc1 | 36.7% | 7.93%
